Our source for the Activity and IC50 values is ChEMBL document CHEMBL1142544 (J Med Chem, 2008).

The source made the active and inactive calls. The rule behind the calls is not given here.

The nature of data set [1]: Stimulation of human Vgamma9Vdelta2 T lymphocytes assessed as gamma delta expansion factor after 7 days. Type of data set: functional.
A further data set deals with HuT78. Put plainly: Induction of apoptosis in human HUT78 cells at 100 uM by flow cytometry. Type of data set: functional. Summed up:
(§1)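 Tumor cells were exposed to 100 µM compound. Cells (1 × 10⁶) were washed in PBS, pelleted at 200g for 5 min, and stained with FITC-annexin V plus propidium iodide for 15 min at 20 °C. The percentage of annexin-V-positive cells was measured by flow cytometry.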
Background: Flow cytometry measures light scatter and fluorescence of single cells or particles in a stream.

The test system of data set [2] is K562. Put plainly: Induction of apoptosis in human K-562 cells expressing Bcr-Abl at 100 uM by flow cytometry. It is filed as functional. Summed up:
as §1

The next data set concerns CCRF-CEM. Kind of data set: Induction of apoptosis in human CCRF-CEM cells at 100 uM by flow cytometry. Type of data set: functional. Summed up: as §1
The nature of data set [3]: Induction of apoptosis in human CEM-VBL300 cells expressing p-glycoprotein at 100 uM by flow cytometry. It is filed as functional. Summed up:
as §1

Data set [4] concerns BT-549. Put plainly: Antitumor activity against human BT-549 cells xenografted SCID mouse assessed as survival time prolongation at 2 ug, ip. Type of data set: functional, cell-based. Summed up: (§2)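 SCID mice were conditioned by irradiation and anti-asialo-GM1 monoclonal antibody. On day 0 they received a single ip injection of BT549 breast cancer cells (2 × 10⁶/mouse). Drug was given ip (2 µg or 5 µg) with the tumor cells, alone or with ip human rIL-2 (300 ng). Where indicated, purified human γδ T cells (2 × 10⁷/mouse) were added. Cells and drug were reinjected every 15 days, with IL-2 on the same day and days 3 and 6 after. Read-out was mean survival time in days.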
In general terms: In xenograft studies the graft and the host belong to different species.

In data set [5] the test system is BT-549. Kind of data set: Antitumor activity against human BT-549 cells xenografted SCID mouse co-transfected with human gamma delta T lymphocytes assessed as survival time prolongation at 5 ug, ip. It is filed as functional, cell-based. Summed up: as §2
The subject of data set [6] is BT-549. Put plainly: Antitumor activity against human BT-549 cells xenografted SCID mouse co-transfected with human gamma delta T lymphocytes assessed as survival time prolongation at 2 ug, ip coadministered with human recombinant IL2. It is filed as functional, organism-based. Summed up:
as §2

Data set [7] deals with BT-549. Kind of data set: Antitumor activity against human BT-549 cells xenografted SCID mouse co-transfected with human gamma delta T lymphocytes assessed as survival time prolongation at 5 ug, ip coadministered with human recombinant IL2. Type of data set: functional, organism-based. Summed up: as §2
Data set [8] has as its system K562. Kind of data set: Induction of apoptosis in human K-562 cells expressing Bcr-Abl at <50 uM by flow cytometry. Type of data set: functional, cell-based.
Data set [9] in a line: Cytotoxicity against human CFU-GM cells at 100 uM after 7 days.
In data set [10] the test system is BT-549. Kind of data set: Antitumor activity against human BT-549 cells xenografted SCID mouse assessed as survival time prolongation at 2 ug, ip.
Data set [11] has as its target T1, Farnesyl pyrophosphate synthase (Homo sapiens, UniProt P14324).
T1 sequence (P14324 whole entry): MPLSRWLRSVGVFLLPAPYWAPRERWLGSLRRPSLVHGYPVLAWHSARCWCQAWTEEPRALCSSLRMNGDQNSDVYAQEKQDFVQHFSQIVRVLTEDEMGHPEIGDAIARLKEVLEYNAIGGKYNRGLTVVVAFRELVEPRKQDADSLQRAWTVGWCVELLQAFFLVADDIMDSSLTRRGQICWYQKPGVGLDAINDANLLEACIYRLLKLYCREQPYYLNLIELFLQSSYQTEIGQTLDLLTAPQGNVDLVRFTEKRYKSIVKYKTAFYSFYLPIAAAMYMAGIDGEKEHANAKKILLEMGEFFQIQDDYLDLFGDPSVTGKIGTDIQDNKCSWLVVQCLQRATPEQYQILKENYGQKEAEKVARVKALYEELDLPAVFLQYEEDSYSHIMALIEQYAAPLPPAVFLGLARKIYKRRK
Kind of data set: Inhibition of human FPP synthase expressed in Escherichia coli BL21 (DE3).

The test system of data set [12] is BT-549. Kind of data set: Antitumor activity against human BT-549 cells xenografted SCID mouse co-transfected with human gamma delta T lymphocytes assessed as survival time prolongation at 2 ug, ip. Type of data set: functional, cell-based. Summed up:
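SCID mice conditioned by irradiation plus anti-asialo-GM1 antibody; day 0 single i.p. BT549 (2 × 10⁶/mouse) with concomitant i.p. drug (2 µg), ± rIL-2 (300 ng), plus highly purified human γδ T cells (2 × 10⁷/mouse). γδ T cells and drug re-injected every 15 days; rIL-2 the same day and 3 and 6 days after each. Read-out: mean survival time (days).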

Consider `O.O=P(O)(O)C(O)(Cn1ccnc1)P(=O)(O)O` [ZOLEDRONIC ACID], for which the Activity amounted to 0.1 µM in data set [1]; 24% with HuT78; 16% in the data set with K562 [2]; 20% in the data set with CCRF-CEM; 22% in data set [3]; 18% in [9]. For the same molecule, the result in the data set on BT-549 [4], with BT-549 [5], in the data set with K562 [8] and with BT-549 [10] was inactive. The outcome in the data set on BT-549 [6] and with BT-549 [7] was Active.

Take `O=P(O)(O)C(Cn1cnc2cncnc21)P(=O)(O)O`: in [1], the Activity stood at 0.2 µM. Moreover, the concentration for half-maximal inhibition (IC50) – broadly, the concentration that gives 50% inhibition – in data set [11] is 388 nM.

Consider `O=P(O)(O)C(Cn1ccnc1)P(=O)(O)O`, for which the Activity turned out to be 0.001 µM in data set [1]; 40% with HuT78; 15% in the data set on K562 [2]; 22% in the data set on CCRF-CEM; 37% in data set [3]; 15% in data set [9]. In addition, the outcome with BT-549 [4], with K562 [8] and with BT-549 [10] was inactive. In the data set on BT-549 [12], the result was Active.

In the case of `O=P(O)(O)C(CSc1ncc[nH]1)P(=O)(O)O`, the Activity in data set [1] is above 10 µM. Besides, the midpoint of inhibition in data set [11], the IC50, lay at 28.1 nM.

With `O=P(O)(O)C(Cn1cnc2c(Cl)ncnc21)P(=O)(O)O`, the Activity in [1] stood at 0.1 µM. It took 883 nM to reach half-maximal inhibition in [11] (IC50).

Consider `O=P(O)(O)C(Cn1cnc2ccccc21)P(=O)(O)O`, for which the Activity in data set [1] was found to be 1 µM. Moreover, the half-inhibitory concentration (IC50) in [11] was determined as 16.1 nM.

Regarding `O=P(O)(O)C(Cn1cccn1)P(=O)(O)O`, in data set [1], the Activity was above 10 µM. This molecule yielded an IC50 in data set [11] of 3070 nM.
